Bioassay records (PubChem BioAssay)
KDM4C inh: KDM4C (human) demethylase inhibition; Q9H3R0; GST-KDM4C 2-372, H3K9me3 peptide, LANCE TR-FRET; inhibition, % at 12.5 µM; 96,000 tested, 0.15% active;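 active means mean replicate inhibition above about 25%, with at least 55% of replicates also reaching it, limit read from the data, passing the limit was not always enough; inconclusive means only one of those two conditions met; inactive means neither condition met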
Target sequence (Q9H3R0 2-372 limits assumed): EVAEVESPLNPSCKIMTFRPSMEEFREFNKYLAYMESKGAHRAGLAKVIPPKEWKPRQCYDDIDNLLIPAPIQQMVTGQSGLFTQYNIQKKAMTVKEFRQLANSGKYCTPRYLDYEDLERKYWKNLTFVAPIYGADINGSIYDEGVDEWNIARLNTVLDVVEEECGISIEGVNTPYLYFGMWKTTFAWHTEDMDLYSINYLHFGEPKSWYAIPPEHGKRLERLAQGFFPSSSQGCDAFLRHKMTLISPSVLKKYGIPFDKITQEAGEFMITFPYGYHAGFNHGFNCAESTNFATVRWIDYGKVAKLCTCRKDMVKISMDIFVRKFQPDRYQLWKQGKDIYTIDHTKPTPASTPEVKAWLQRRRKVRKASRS
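System: N-terminal GST-fused human GASC-1 (KDM4C) fragment, residues 2-372 / Amount: 10 nM GST-KDM4C in enzyme reaction / Also added: H3K9me3 peptide with Fe(II)/2OG / Times: 30 min demethylation and 1 h detection at room temperature / Signal: LANCE TR-FRET / Read-out basis: Fall in 671/618 emission ratio as inhibition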
IDH1 R132H inh: blocks human IDH1 R132H reductase activity. O75874. inhibition, % at 10 µM. 70,000 tested, 0.18% active. diaphorase/resazurin fluorescence, 60 min. AID 624101; in the data active means inhibition above about 34%; inconclusive means no clear call, values can overlap the other calls; inactive means below about 11%
Pf Dd2 inh: inhibitors of Plasmodium falciparum Dd2 growth | 94,000 tested, 2.3% active | P. falciparum Dd2 growth, SYBR Green, 72 h; active compounds read low | activity change, % at 10 µM; in the data active means activity change below about -80%; inconclusive means no clear call, values can overlap the other calls
Each line names hits and unclear results; the compound was inactive in the other large screens; ! = a repeat was not active. The full list was thinned out, with hits kept by preference.

C[C@H](CO)N1C[C@H](C)[C@@H](CN(C)Cc2cccc(O)c2)OCc2ccccc2-c2c(n(C)c3ccccc23)C1=O	none (no result: IDH1 R132H inh)
C[C@@H]1CN([C@H](C)CO)C(=O)c2cccc(N(C)C)c2O[C@@H]1CN(C)Cc1ccc2c(c1)OCO2	none
C[C@@H]1CCCCO[C@H](CN(C)C(=O)Nc2ccc(C(F)(F)F)cc2)[C@H](C)CN([C@H](C)CO)C(=O)c2cc(NS(=O)(=O)c3cccs3)ccc2O1	Pf Dd2 inh -84
CC(C)NC(=O)N(C)C[C@@H]1OCCCC[C@H](C)Oc2ccc(NC(=O)Cc3ccccc3)cc2C(=O)N([C@H](C)CO)C[C@H]1C	none
Cc1noc(C)c1NC(=O)Nc1ccc2c(c1)C(=O)N([C@@H](C)CO)C[C@@H](C)[C@H](CN(C)Cc1ccc(Cl)c(Cl)c1)OCCCC[C@@H](C)O2	none (no result: IDH1 R132H inh)
C[C@H](CO)N1C[C@H](C)[C@@H](CN(C)Cc2ccccc2)Oc2ccc(NC(=O)Cn3cnnn3)cc2CC1=O	none
Cc1ccc(S(=O)(=O)N(C)C[C@H]2OCCCC[C@H](C)Oc3ccc(NC(=O)c4ccccc4)cc3C(=O)N([C@H](C)CO)C[C@H]2C)cc1	Pf Dd2 inh -81 (no result: IDH1 R132H inh)
C[C@H]1CN([C@@H](C)CO)C(=O)c2cc(NC(=O)CCCCCC(=O)Nc3ccccc3N)ccc2O[C@@H]1CN(C)C(=O)Nc1ccc(C(F)(F)F)cc1	none
CCNC(=O)C[C@@H]1CC[C@H]2[C@@H](COc3ccc(NC(=O)Nc4cccc(C)c4)cc3C(=O)N2C)O1	none (no result: IDH1 R132H inh)
COc1ccc(NC(=O)N2CCCCN3[C@H](CO)[C@H](c4ccc(C#Cc5ccccc5)cc4)[C@@H]3C2)cc1	Pf Dd2 inh -84.1 (no result: KDM4C inh, IDH1 R132H inh)
COc1ccc2c3c([nH]c2c1)[C@H](CO)N(C)CC31CCN(S(=O)(=O)c2ccc(C)cc2)CC1	none (no result: IDH1 R132H inh)
C[C@@H]1CN([C@H](C)CO)C(=O)c2c(c3ccccc3n2C)-c2ccccc2CO[C@H]1CN(C)Cc1cccc(C(F)(F)F)c1	Pf Dd2 inh -84 (no result: IDH1 R132H inh)
C[C@@H]1CN([C@@H](C)CO)C(=O)Cc2cc(NC(=O)C3CC3)ccc2O[C@@H]1CN(C)C(=O)Nc1ccc(C(F)(F)F)cc1	none
C[C@H]1CN([C@@H](C)CO)C(=O)Cc2cc(NS(=O)(=O)c3cccs3)ccc2O[C@@H]1CN(C)Cc1ccc(C(=O)O)cc1	none
C[C@@H]1CN([C@@H](C)CO)C(=O)Cc2cc(NS(=O)(=O)c3ccc(Cl)cc3)ccc2O[C@H]1CN(C)Cc1ccc(C(=O)Nc2ccccc2N)cc1	none
C[C@H]1CN([C@@H](C)CO)C(=O)Cc2cc(NC(=O)Nc3ccc(C(F)(F)F)cc3)ccc2O[C@H]1CN(C)C	none (no result: IDH1 R132H inh)
O=C(c1cccc(F)c1)N1CCCCN2[C@@H](CO)[C@@H](c3ccc(C#CC4(O)CCCC4)cc3)[C@@H]2C1	none (no result: IDH1 R132H inh)
O=C(N[C@@H]1CC[C@@H](CCNS(=O)(=O)Cc2ccccc2)O[C@@H]1CO)c1ccc2c(c1)OCO2	none
CC(C)CC#Cc1cnc2c(c1)C(=O)N([C@@H](C)CO)C[C@H](C)[C@H](CN(C)C(=O)Nc1ccccc1F)O2	none
C[C@@H]1CN([C@H](C)CO)C(=O)c2cc(NC(=O)Nc3ccc(C(F)(F)F)cc3)ccc2O[C@@H](C)CCCCO[C@@H]1CN(C)C(=O)Nc1cccc2ccccc12	Pf Dd2 inh -82
C[C@@H]1CN([C@@H](C)CO)C(=O)c2cc(NC(=O)Cc3cn(C)c4ccccc34)ccc2O[C@H]1CN(C)Cc1ccc(C(=O)Nc2ccccc2N)cc1	Pf Dd2 inh -85.5 (no result: IDH1 R132H inh)
COCC(=O)N1CCC2(CC1)CN(Cc1ccccc1Cl)[C@H](CO)c1[nH]c3cc(OC)ccc3c12	Pf Dd2 inh -83 (no result: IDH1 R132H inh)
COc1ccc(-c2ccccc2[C@H]2[C@@H](C#N)N(C(=O)C3CCCC3)[C@H]2CO)cc1	Pf Dd2 inh -98.5 (no result: IDH1 R132H inh)
COc1ccc(C#Cc2ccc([C@@H]3[C@H](CO)N4CCCCN(Cc5ccccc5F)C[C@@H]34)cc2)cc1	Pf Dd2 inh -82 (no result: IDH1 R132H inh)
COc1ccc(C#Cc2ccc([C@@H]3[C@@H](CO)N4CCCCN(Cc5ccccc5F)C[C@@H]34)cc2)cc1	none (no result: IDH1 R132H inh)
COCC(=O)Nc1ccc2c(c1)OC[C@H](C)N(Cc1ccccn1)C[C@H](C)[C@@H](OC)CN(C)C2=O	none
C[C@H](CO)N1C[C@H](C)[C@H](CN(C)CC2CCCCC2)Oc2c(NC(=O)CCCCCC(=O)Nc3ccccc3N)cccc2C1=O	none (no result: Pf Dd2 inh)
O=C1C(=O)N(Cc2cccnc2)C(c2ccc(Br)cc2)C1C(=O)c1cccs1 (stereo not given)	none (no result: KDM4C inh, Pf Dd2 inh)
C[C@@H]1CN([C@H](C)CO)C(=O)c2cccc(NC(=O)c3cnccn3)c2O[C@@H]1CN(C)S(=O)(=O)c1ccccc1	none
C[C@H]1CN([C@@H](C)CO)C(=O)c2cccc(NC(=O)CCCCCC(=O)Nc3ccccc3N)c2O[C@H]1CN(C)S(=O)(=O)c1ccc(Cl)cc1	Pf Dd2 inh -90 (no result: IDH1 R132H inh)
CS(=O)(=O)N1[C@H](C#N)[C@@H](c2ccccc2-c2ccc(F)cc2)[C@@H]1CO	none (no result: IDH1 R132H inh)
C[C@@H]1CN([C@@H](C)CO)C(=O)c2cccc(NC(=O)CCCCCC(=O)Nc3ccccc3N)c2O[C@H]1CN(C)Cc1ccccc1	none (no result: Pf Dd2 inh)
CCCC(=O)N1C[C@@H]2[C@H](c3ccccc31)[C@H](CO)N2C(=O)CC1CC1	none (no result: IDH1 R132H inh)
COc1ccc2c3c([nH]c2c1)[C@@H](CO)N(Cc1ccccc1F)CC31CCN(C(=O)C2CC2)CC1	Pf Dd2 inh -85 (no result: IDH1 R132H inh)
COCC(=O)N1CCC2(CC1)CN(Cc1ccccc1Cl)[C@@H](CO)c1[nH]c3cc(OC)ccc3c12	Pf Dd2 inh inconclusive (no result: IDH1 R132H inh)
O=C(Nc1ccc(C(F)(F)F)cc1)N1C[C@@H]2N[C@H](C1)C2c1ccc(/C=C/c2ccccc2)cc1 (stereo not given in full)	Pf Dd2 inh -90! (no result: IDH1 R132H inh)
C[C@H](CO)N1C[C@H](C)[C@H](CN(C)C(=O)c2cc(Cl)cc(Cl)c2)OCc2ccccc2-c2c(n(C)c3ccccc23)C1=O	Pf Dd2 inh -87 (no result: IDH1 R132H inh)
C[C@@H]1CN([C@H](C)CO)C(=O)c2cc(NC(=O)c3ccncc3)ccc2O[C@@H]1CN(C)Cc1ccc(C(=O)Nc2ccccc2N)cc1	none (no result: IDH1 R132H inh)
CN(C)CCCNC(=O)C[C@H]1C=C[C@H](NS(=O)(=O)c2ccc(F)cc2)[C@@H](CO)O1	none
C[C@H](CO)N1C[C@H](C)[C@@H](CN(C)C(=O)Nc2ccc(C(F)(F)F)cc2)Oc2c(NC(=O)CCCCCC(=O)Nc3ccccc3N)cccc2C1=O	Pf Dd2 inh -84
COc1ccc(NC(=O)Nc2cccc3c2O[C@H](CN(C)C(=O)Nc2ccc(OC)cc2)[C@@H](C)CN([C@@H](C)CO)C3=O)cc1	none (no result: IDH1 R132H inh)
COc1ccc(S(=O)(=O)N(C)C[C@@H]2OCCCC[C@@H](C)Oc3ccc(NC(=O)c4ccccc4)cc3C(=O)N([C@H](C)CO)C[C@H]2C)cc1	Pf Dd2 inh -85 (no result: IDH1 R132H inh)
COc1ccc2c3c(n(C)c2c1)[C@H](CO)N(Cc1ccccc1OC)CC31CCN(C)CC1	none (no result: IDH1 R132H inh)
COc1ccc(S(=O)(=O)Nc2cccc3c2O[C@@H](CN(C)Cc2ccc4c(c2)OCO4)[C@@H](C)CN([C@@H](C)CO)C3=O)cc1	none
CCCN1CCC2(CC1)CN(Cc1ccccc1OC)[C@H](CO)c1c2c2ccc(OC)cc2n1C	Pf Dd2 inh -92 (no result: IDH1 R132H inh)
CO[C@@H]1CN(C)C(=O)c2ccc(NS(=O)(=O)c3cccc(F)c3)cc2OC[C@@H](C)NC[C@H]1C	none
C[C@H]1CN([C@@H](C)CO)C(=O)c2c(c3ccccc3n2C)-c2ccccc2CO[C@@H]1CN(C)Cc1ccc(C(F)(F)F)cc1	none (no result: IDH1 R132H inh)
